In ChEMBL document CHEMBL2331168, “Anticonvulsant evaluation of aminoalkanol derivatives of 2- and 4-methylxanthone” (Bioorg Med Chem, 2013) one finds Activity data, which are given here for three compounds.

In series [1] the test system is Rattus norvegicus. Briefly: Neurotoxicity in Sprague-Dawley rat assessed as minimal motor impairment at 30 mg/kg, po after 0.25 hrs by rotorod test. Conditions: in vivo. (In the rotarod test animals must keep their balance on a rotating rod.)
The test system of series [2] is Mus musculus. Briefly: Anticonvulsant activity in albino mouse assessed as protection against maximal electroshock-induced seizures at 100 mg/kg, ip after 4 hrs. In kind it is functional, organism-based. More on the design: dose 100 mg/kg. An outline of the steps: (§1)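 Male albino mice (Carworth Farms No. 1) were given the compound ip as a suspension in 0.5% methylcellulose at 3–300 mg/kg. MES testing was at 0.5 and 4 h, sometimes also at 0.25 and 1 h. Current was 60 Hz, 50 mA, 0.2 s via corneal electrodes, with saline eye drops. Protection meant no hindlimb tonic extension, scored as protected/tested.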

The test system of series [3] is Mus musculus. Kind of series: Anticonvulsant activity in albino mouse assessed as protection against subcutaneous pentetrazole-induced seizures at 30 mg/kg, ip after 4 hrs. More on the design: dose 30 mg/kg. The class given is functional, organism-based. An outline of the steps: (§2)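 Male albino mice (Carworth Farms No. 1) received compound ip in 0.5% methylcellulose, then pentetrazole 85 mg/kg sc in 0.9% NaCl at 0.5 or 4 h. Mice were watched for at least 30 min. Protection meant no threshold seizure, defined as a single clonic spasm lasting at least 5 s. Scored as protected/tested.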

The subject of series [4] is Mus musculus. Briefly: Neurotoxicity in albino mouse assessed as minimal motor impairment at 100 mg/kg, ip after 4 hrs by rotorod test. The class given is toxicity, organism-based. Also noted: dose 100 mg/kg, route intraperitoneal. As to conditions: in vivo. An outline of the steps: (§3)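 Male albino mice (Carworth Farms No. 1) were dosed ip with suspensions in 0.5% methylcellulose and put on a 1 in. knurled rod rotating at 6 rpm at set times after dosing. Neurotoxicity meant failure to stay on the rod for at least 1 min in each of three trials. Scored as impaired/tested.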

Series [5] relates to Rattus norvegicus. Briefly: Anticonvulsant activity in Sprague-Dawley rat assessed as protection against maximal electroshock-induced seizures at 30 mg/kg, po after 0.25 hrs. More on the design: dose 30 mg/kg. In kind it is functional, organism-based. The procedure, abridged: (§4)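 Male Sprague-Dawley rats dosed orally at 30 mg/kg and tested at 0.25, 0.5, 1, 2 and 4 h. Seizures were induced by 60 Hz alternating current at 150 mA for 0.2 s through corneal electrodes, after a drop of 0.9% NaCl in each eye. Protection meant abolition of hindlimb tonic extension. Reported as protected/tested, usually 4 rats per time point.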

The subject of series [6] is Rattus norvegicus. Briefly: Neurotoxicity in Sprague-Dawley rat assessed as minimal motor impairment at 30 mg/kg, po after 1 hr by rotorod test. Conditions: in vivo.
Series [7] deals with Rattus norvegicus. Kind of series: Anticonvulsant activity in Sprague-Dawley rat assessed as protection against maximal electroshock-induced seizures at 30 mg/kg, po after 1 hr. In kind it is functional, organism-based. More on the design: dose 30 mg/kg. The procedure, abridged: as §4
In general terms: In the maximal electroshock model the usual endpoint is tonic extension of the hind limbs.

Series [8] concerns Rattus norvegicus. Kind of series: Neurotoxicity in Sprague-Dawley rat assessed as minimal motor impairment at 30 mg/kg, po after 2 hrs by rotorod test. As to conditions: in vivo.
Series [9] concerns Mus musculus. Briefly: Anticonvulsant activity in albino mouse assessed as protection against maximal electroshock-induced seizures at 30 mg/kg, ip after 0.5 hrs. In kind it is functional, organism-based. Also noted: dose 30 mg/kg. The procedure, abridged:
as §1

The test system of series [10] is Rattus norvegicus. Kind of series: Neurotoxicity in Sprague-Dawley rat assessed as minimal motor impairment at 30 mg/kg, po after 0.5 hrs by rotorod test. Conditions: in vivo.
Series [11] has as its system Mus musculus. Briefly: Anticonvulsant activity in albino mouse assessed as protection against subcutaneous pentetrazole-induced seizures at 30 mg/kg, ip after 0.5 hrs. The class given is functional, organism-based. More on the design: dose 30 mg/kg. The procedure, abridged:
as §2

For series [12], the system named is Rattus norvegicus. Briefly: Neurotoxicity in Sprague-Dawley rat assessed as minimal motor impairment at 30 mg/kg, po after 4 hrs by rotorod test. Conditions: in vivo.
Series [13] concerns Mus musculus. Briefly: Anticonvulsant activity in albino mouse assessed as protection against maximal electroshock-induced seizures at 30 mg/kg, ip after 4 hrs. Also noted: dose 30 mg/kg. The class given is functional, organism-based. An outline of the steps: as §1
Series [14] relates to Mus musculus. Briefly: Neurotoxicity in albino mouse assessed as minimal motor impairment at 30 mg/kg, ip after 0.5 hrs by rotorod test. Also noted: dose 30 mg/kg, route intraperitoneal. Conditions: in vivo. In kind it is toxicity, organism-based. An outline of the steps:
as §3

Series [15] concerns Mus musculus. Briefly: Neurotoxicity in albino mouse assessed as minimal motor impairment at 30 mg/kg, ip after 4 hrs by rotorod test. As to conditions: in vivo. Also noted: dose 30 mg/kg, route intraperitoneal. In kind it is toxicity, organism-based. The procedure, abridged: as §3
Series [16] deals with Mus musculus. Kind of series: Anticonvulsant activity in albino mouse assessed as protection against subcutaneous pentetrazole-induced seizures at 100 mg/kg, ip after 0.5 hrs. In kind it is functional, organism-based. Also noted: dose 100 mg/kg. The procedure, abridged: as §2
For series [17], the system named is Mus musculus. Briefly: Neurotoxicity in albino mouse assessed as minimal motor impairment at 300 mg/kg, ip after 0.5 hrs by rotorod test. Conditions: in vivo. In kind it is toxicity, organism-based. More on the design: dose 300 mg/kg, route intraperitoneal. The procedure, abridged: as §3
Series [18] relates to Rattus norvegicus. Kind of series: Anticonvulsant activity in Sprague-Dawley rat assessed as protection against maximal electroshock-induced seizures at 30 mg/kg, po after 2 hrs. The class given is functional, organism-based. More on the design: dose 30 mg/kg. The procedure, abridged: as §4
The subject of series [19] is Mus musculus. Briefly: Anticonvulsant activity in albino mouse assessed as protection against maximal electroshock-induced seizures at 300 mg/kg, ip after 0.5 hrs. More on the design: dose 300 mg/kg. The class given is functional, organism-based. An outline of the steps: as §1
The test system of series [20] is Mus musculus. Briefly: Anticonvulsant activity in albino mouse assessed as protection against maximal electroshock-induced seizures at 100 mg/kg, ip after 0.5 hrs. More on the design: dose 100 mg/kg. In kind it is functional, organism-based. An outline of the steps: as §1
For series [21], the system named is Mus musculus. Briefly: Anticonvulsant activity in albino mouse assessed as protection against subcutaneous pentetrazole-induced seizures at 300 mg/kg, ip after 0.5 hrs. In kind it is functional, organism-based. Also noted: dose 300 mg/kg. An outline of the steps: as §2
The subject of series [22] is Rattus norvegicus. Kind of series: Anticonvulsant activity in Sprague-Dawley rat assessed as protection against maximal electroshock-induced seizures at 30 mg/kg, po after 4 hrs. In kind it is functional, organism-based. More on the design: dose 30 mg/kg. The procedure, abridged:
as §4

Series [23] relates to Mus musculus. Kind of series: Anticonvulsant activity in albino mouse assessed as protection against maximal electroshock-induced seizures at 300 mg/kg, ip after 4 hrs. In kind it is functional, organism-based. More on the design: dose 300 mg/kg. An outline of the steps:
as §1

In series [24] the test system is Mus musculus. Kind of series: Anticonvulsant activity in albino mouse assessed as protection against subcutaneous pentetrazole-induced seizures at 100 mg/kg, ip after 4 hrs. Also noted: dose 100 mg/kg. In kind it is functional, organism-based. An outline of the steps: as §2
Series [25] relates to Mus musculus. Kind of series: Neurotoxicity in albino mouse assessed as minimal motor impairment at 300 mg/kg, ip after 4 hrs by rotorod test. In kind it is toxicity, organism-based. More on the design: dose 300 mg/kg, route intraperitoneal. Conditions: in vivo. An outline of the steps: as §3
For series [26], the system named is Rattus norvegicus. Briefly: Anticonvulsant activity in Sprague-Dawley rat assessed as protection against maximal electroshock-induced seizures at 30 mg/kg, po after 0.5 hrs. The class given is functional, organism-based. More on the design: dose 30 mg/kg. An outline of the steps: as §4
Series [27] deals with Mus musculus. Kind of series: Anticonvulsant activity in albino mouse assessed as protection against subcutaneous pentetrazole-induced seizures at 300 mg/kg, ip after 4 hrs. In kind it is functional, organism-based. Also noted: dose 300 mg/kg. The procedure, abridged:
as §2

Activity calls are given as the source filed them.

Regarding `COc1ccc2c(=O)c3cccc(CNC(C)CO)c3oc2c1.Cl` (racemic), the Activity entry in series [1] is “Non-toxic”; in series [4] it was “Toxic”; in series [6], “Non-toxic”; in series [8], “Non-toxic”; in series [10] it was “Non-toxic”; in [12] it was “Non-toxic”. For the same compound, the Activity result in series [14] is listed as “Non-toxic”; in [15] it was “Non-toxic”; in series [17] it was “Toxic”. Besides, the result in series [2], in [3], in [5], in series [7], in series [9] and in series [11] was inactive. For the same compound, the outcome in series [13], in series [16] and in series [18] was inactive.

For `COc1ccc2c(=O)c3cccc(CN[C@H](C)CO)c3oc2c1`, the Activity entry is “Non-toxic” in series [1]; “Non-toxic” in series [4]; “Non-toxic” in series [8]; “Non-toxic” in [14]; “Non-toxic” in series [15]; “Toxic” in series [17]. Moreover, in [25], the Activity result is given as “Toxic”. For the same compound, the result in series [2], in series [3], in series [20], in [5], in series [7] and in [9] was inactive. Moreover, the result in [11], in [21], in series [13], in [22], in series [16] and in series [24] was inactive. The result in [19] and in series [23] was Active.

Regarding `COc1ccc2c(=O)c3cccc(CN[C@@H](C)CO)c3oc2c1`, the result in [26], in series [2], in series [3], in [19], in series [5] and in series [9] was inactive. Moreover, the outcome in series [11], in series [21], in [13], in series [22], in series [27] and in [16] was inactive. Further, the outcome in series [24] and in series [18] was inactive. For the same compound, the Activity entry in series [1], in series [4], in [6], in series [8], in series [10] and in [12] was “Non-toxic” each time. Moreover, the Activity entry in series [14], in [15] and in [25] was “Non-toxic” each time. Further, the outcome in series [23] was Active.
